The test system of series [1] is Klebsiella pneumoniae mature biofilms. Nature of the series: Flow cell biofilm assay with confocal microscopy. It counts as cell-based. To be noted: top FIC combination, added at day 2. In outline: (§1)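 Biofilms grown at 37°C in BM2 glucose minimal medium in flow chambers (1 × 4 × 40 mm channels) for 72 h. Test compound, antibiotic or both were added to the flow-through medium at day 2 of biofilm formation. Combination levels were taken from checkerboard FIC results, with peptide levels lowered in some cases. Cells were stained with LIVE/DEAD BacLight and imaged by confocal microscopy with 3D reconstruction.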

In series [2] the test system is E. coli mature biofilms. In words: Flow cell biofilm assay with confocal microscopy. The class given is cell-based, Escherichia coli. The following applies: top FIC combination, added at day 2. In outline:
as §1

For series [3], the system named is P. aeruginosa PAO1. Nature of the series: C. elegans survival assay, infected. The class given is in vivo, Caenorhabditis elegans. The following applies: peptide 20 μg/ml, 25°C, average ± SD, n ≥ 12.
The test system of series [4] is P. aeruginosa PA14 biofilms. In words: Flow cell biofilm assay with confocal microscopy. The class given is cell-based, Pseudomonas aeruginosa. In outline: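 P. aeruginosa PA14 biofilms grown at 37°C in BM2 glucose minimal medium in flow chambers (1 × 4 × 40 mm channels). […] For eradication, test compound was first added after 2 days of growth. Cells were stained with LIVE/DEAD BacLight and imaged by confocal microscopy.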

Series [5] concerns A. baumannii mature biofilms. In words: Flow cell biofilm assay with confocal microscopy. It counts as cell-based, Acinetobacter baumannii. The following applies: 0.8 μg/ml DJK-5 with tobramycin, added at day 2. In outline:
as §1

The test system of series [6] is G. mellonella. Nature of the series: G. mellonella survival assay, uninfected. To be noted: in vivo.
The subject of series [7] is S. enterica mature biofilms. Nature of the series: Flow cell biofilm assay with confocal microscopy. It counts as cell-based, Salmonella enterica. The following applies: top FIC combination, added at day 2. In outline: as §1
Series [8] concerns P. aeruginosa. To be noted: free swimming (planktonic) cells; ref Overhage et al, 2008; cited from earlier work.
Series [9] concerns P. aeruginosa biofilm. The following applies: relative to MIC; ref Overhage et al, 2008; cited from earlier work.

The values that follow come from PMC4362967 (Chemistry & biology, 2015).

Usually MIC stands for the lowest concentration that inhibits growth of the organism.

Where a SMILES comes first, the peptide text is derived from it. [ ]: non-standard residue; d: D form.

Regarding `CC[C@@H](C)[C@@H](NC(=O)[C@@H](C)NC(=O)[C@@H](CCCNC(=N)N)NC(=O)[C@@H](Cc1c[nH]c2ccccc12)NC(=O)[C@@H](CCC(N)=O)NC(=O)[C@H](N)C(C)C)C(=O)N[C@H](CCCNC(=N)N)C(=O)N[C@@H](C(=O)N[C@H](CCCNC(=N)N)C(=O)N[C@@H](C(=O)N[C@@H](C(=O)N[C@H](CCCNC(=N)N)C(N)=O)[C@H](C)CC)C(C)C)C(C)C` [DJK5] (H-[dV][dQ][dW][dR][dA][dI][dR][dV][dR][dV][dI][dR]-NH2; N-terminus and C-terminus assumed), the “eradication of 2-day-old biofilms, combination with ciprofloxacin” value in series [1] is recorded as “eradication”; in series [4] (top FIC combination, added at day 2, P. aeruginosa PA14), “much more limited dispersal but triggered cell death in remaining cells”. For the same compound, the “eradication of 2-day-old biofilms, combination with ceftazidime” value is on record as “not synergistic” in [2] and “eradication” in series [7]. The “C. elegans survival (%) 24h P. aeruginosa PAO1” value in [3] (24 h post infection) worked out at 99 ± 2 %. In [3] (48 h post infection), the “C. elegans survival (%) 48h post infection P. aeruginosa PAO1” value is listed as 96 ± 4 %. The “biofilm inhibition in flow cells, combination with ciprofloxacin” value in series [4] (0.1 μg/ml of DJK-5 with 0.04 μg/ml of ciprofloxacin, added at day 0, 3 days) is “complete biofilm inhibition”. Further, the “eradication of 2-day-old biofilms, combination with tobramycin” value in series [5] was “eradication”. In series [6], the “G. mellonella survival (%) 24h No infection” value came out at 100 ± 0%. Besides, in series [6], the “G. mellonella survival (%) 48h No infection” value stood at 100 ± 0%.
With “LL-37: the human peptide LL-37, cationic host defense peptide”, the MIC in series [8] was above 64 mg/L. Further, in series [9], the “concentration active against P. aeruginosa biofilms” value is “one sixteenth the MIC”.
